In brackets after ≈: the same amount, converted by molar mass.
Tested on: Trypanosoma cruzi (Tulahuen strain) expressing β-galactosidase, trypomastigote and amastigote forms
Format: cell-based
Settings: L929, read-out: IC50 of the positive control
In short: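 L929 fibroblasts were seeded at 4,000/well in phenol red-free RPMI-1640 with 10% FBS and glutamine, then left overnight at 37 °C with 5% CO2. Cells were infected with β-galactosidase Tulahuen trypomastigotes at 40,000/well for 2 h, and free parasites were washed out. After 48 h, test compound (about 100-2 µM, triplicate, from DMSO stocks) was added. After seven days of culture, 100 µM CPRG with 0.1% Nonidet P-40 was added overnight at 37 °C and A570 read. Results were expressed as % growth inhibition, with IC50 by linear interpolation. Benznidazole served as positive control.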

With `O=C(Cn1ccnc1[N+](=O)[O-])NCc1ccccc1` [Benznidazole, benznidazole] as the compound, how does the IC50 read?
Its IC50 is 1 µg/mL (≈ 3.84 µM).

Source: paper PMC4131791 (Memórias do Instituto Oswaldo Cruz, 2014)
